Data taken from ChEMBL document CHEMBL4376884, “Toward a Rational Design of Polyamine-Based Zinc-Chelating Agents for Cancer Therapies” (J Med Chem, 2020).
Calls of active or inactive are those of the source. The rule behind the calls is not given here.

Experiments:
JeKo-1 = assay: Antiproliferative activity against human JeKo1 cells assessed as reduction in cell viability at 10 uM incubated for 48 hrs by cell titer-glo assay; type: functional, cell-based
Summary of the method: (§1)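 Cells plated and treated 24 h later with 10 µM compound for 48 h; viable cells quantified by CellTiter-Glo ATP luminescence. Expressed as percentage of viable cells relative to untreated; mean ± SD of three independent experiments, each in triplicate.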

U-87 MG [1] = assay: Antiproliferative activity against human U87MG cells assessed as reduction in cell viability at 10 uM incubated for 48 hrs by cell titer-glo assay; type: functional, cell-based; conditions: U-87MG ATCC; summary of the method: as §1
Z-138 [2] = assay: Antiproliferative activity against human Z138 cells assessed as reduction in cell viability at 10 uM incubated for 48 hrs by cell titer-glo assay; type: functional, cell-based; summary of the method: as §1
Homo sapiens [3] = species: Homo sapiens; assay: Antiproliferative activity against human JMV2 cells assessed as reduction in cell viability at 10 uM incubated for 48 hrs by cell titer-glo assay; type: functional, cell-based; summary of the method: as §1
Homo sapiens [4] = species: Homo sapiens; assay: Antiproliferative activity against human UPN2 cells assessed as reduction in cell viability at 10 uM incubated for 48 hrs by cell titer-glo assay; type: functional, cell-based; summary of the method: as §1
Homo sapiens [5] = species: Homo sapiens; assay: Antiproliferative activity against human SKMG3 cells assessed as reduction in cell viability at 10 uM incubated for 48 hrs by cell titer-glo assay; type: functional, cell-based; summary of the method: as §1
PC-3 [6] = assay: Induction of cell morphological changes in human PC3 cells assessed as loss of cell adherence at 10 uM incubated for 24 to 48 hrs by phase contrast microscopy; type: functional, cell-based
Summary of the method: (§2)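 LN229 and PC3 cells exposed to 10 µM compound for the indicated time-points, then imaged live by phase-contrast microscopy for morphology.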

LN-229 [7] = assay: Induction of cell morphological changes in human LN229 cells assessed as cell shrinkage at 10 uM incubated for 24 to 48 hrs by phase contrast microscopy; type: functional, cell-based; summary of the method: as §2
Granta-519 = assay: Antiproliferative activity against human GRANTA-519 cells assessed as reduction in cell viability incubated for 48 hrs by cell titer-glo assay; type: functional, cell-based; conditions: Granta-519, 48 h
Summary of the method: (§3)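 Dose-response: cells plated, treated 24 h later for 48 h, then ATP measured by CellTiter-Glo luminescence. IC50 given as mean ± SD from three independent experiments, each in triplicate. Fibroblasts came from individuals. Cells were kept in RPMI or DMEM with 10% heat-inactivated FBS and penicillin/streptomycin at 37 °C, 5% CO2.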

Z-138 [8] = assay: Antiproliferative activity against human Z138 cells assessed as reduction in cell viability incubated for 48 hrs by cell titer-glo assay; type: functional, cell-based; conditions: Z-138, 48 h; summary of the method: as §3
LN-229 [9] = assay: Antiproliferative activity against human LN229 cells assessed as reduction in cell viability incubated for 48 hrs by cell titer-glo assay; type: functional, cell-based; conditions: LN-229, 48 h; summary of the method: as §3
LN-229 [10] = assay: Cell cycle arrest in human LN229 cells assessed as cell accumulation at G2/M phase at 10 uM incubated for 48 hrs by propidium iodide staining based flow cytometry analysis relative to control; type: functional
PC-3 [11] = assay: Cell cycle arrest in human PC3 cells assessed as cell accumulation at G1 phase at 10 uM incubated for 24 hrs by propidium iodide staining based flow cytometry analysis relative to control; type: functional
PC-3 [12] = assay: Cell cycle arrest in human PC3 cells assessed as cell accumulation at S phase at 10 uM incubated for 48 hrs by propidium iodide staining based flow cytometry analysis relative to control; type: functional
PC-3 [13] = assay: Induction of cellular senescence in human PC3 cells assessed as increase in beta-gal-positive cells at 10 uM incubated for 24 hrs by X-Gal staining based microscopic assay relative to control; type: functional
Summary of the method: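 LN229 and PC3 cells, 12×10^4 per well in 6-well plates, treated with 10 µM compound for 24 h. Senescence-associated β-gal staining: fixed in 2% formaldehyde/0.2% glutaraldehyde for 10 min at RT, stained with 1 mg/mL X-gal at 37 °C for 24 h without CO2. Blue cells counted in at least 10 fields at 10x and given as percent of total; four independent experiments. Morphology viewed by phase contrast at ×100.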

Z-138 [14] = assay: Induction of apoptosis in human Z138 cells assessed as increase in caspase-3/7 activation at 10 uM incubated for 48 hrs by luminometric caspase-glo 3/7 assay; type: functional, cell-based
Summary of the method: (§4)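 Cells in RPMI or DMEM with 10% heat-inactivated FBS and penicillin/streptomycin, 37 °C, 5% CO2, treated with 10 µM compound for 48 h. Caspase-3 and caspase-7 activity read by luminescent Caspase-Glo 3/7 assay, reported as fold induction over untreated cells; mean ± SD of three independent experiments, each in triplicate.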

Homo sapiens [15] = species: Homo sapiens; assay: Induction of apoptosis in human UPN2 cells assessed as increase in caspase-3/7 activation at 10 uM incubated for 48 hrs by luminometric caspase-glo 3/7 assay; type: functional, cell-based; summary of the method: as §4
U-87 MG [16] = assay: Induction of apoptosis in human U87MG cells assessed as increase in caspase-3/7 activation at 10 uM incubated for 48 hrs by luminometric caspase-glo 3/7 assay; type: functional, cell-based; conditions: U-87MG ATCC; summary of the method: as §4
PC-3 [17] = assay: Induction of apoptosis in human PC3 cells assessed as increase in caspase-3/7 activation at 10 uM incubated for 48 hrs by luminometric caspase-glo 3/7 assay; type: functional, cell-based; summary of the method: as §4
PC-3 [18] = assay: Induction of apoptosis in human PC3 cells assessed as late apoptotic cells at 10 uM incubated for 72 hrs by annexin V-FITC and propidium iodide staining based flow cytometry analysis (reference value: 0.52 %); type: functional
PC-3 [19] = assay: Induction of apoptosis in human PC3 cells assessed as necrotic cells at 10 uM incubated for 72 hrs by annexin V-FITC and propidium iodide staining based flow cytometry analysis (reference value: 0.30 %); type: functional
DNA = assay: Induction of DNA damage in human LN229 cells assessed as gammaH2AX phosphorylation at Ser139 residue at 10 uM incubated for 4 hrs by Flow cytometry analysis; type: cell-based
Summary of the method: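 Z-138 and LN229 cells treated 4 h with 10 µM compound or 1 µM doxorubicin. Fixed in 3.7% formaldehyde on ice, permeabilized with 0.2% Triton X, stained with rabbit anti-pS139 H2A.X (1:400) and Alexa 555 secondary, then analysed by flow cytometry. Fold γH2AX fluorescence versus untreated; mean ± SD of three experiments.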

LN-229 [20] = assay: Antiproliferative activity against human LN229 cells assessed as reduction in cell viability at 10 uM incubated for 48 hrs in presence of Fe2+ ion by MTT assay; type: functional, cell-based
Summary of the method: (§5)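 LN229 and PC3 cells plated, then 24 h later given 10 µM compound with or without 15 µM ZnCl2, CuCl2, FeCl2 or FeCl3 for 48 h. Medium replaced, MTT (12 mM solution) added for 4 h, formazan dissolved in DMSO, absorbance read at 540 nm. Percent viable versus untreated; mean ± SD of three experiments in triplicate.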

LN-229 [21] = assay: Antiproliferative activity against human LN229 cells assessed as reduction in cell viability at 10 uM incubated for 48 hrs in presence of Fe3+ ion by MTT assay; type: functional, cell-based; summary of the method: as §5
PC-3 [22] = assay: Antiproliferative activity against human PC3 cells assessed as reduction in cell viability at 10 uM incubated for 48 hrs in presence of Zn2+ ion by MTT assay; type: functional, cell-based; summary of the method: as §5
PC-3 [23] = assay: Induction of apoptosis in human PC3 cells assessed as increase in early and late apoptotic cells at 10 uM incubated for 72 hrs by annexin V-FITC and propidium iodide staining based flow cytometry analysis relative to control; type: functional
LN-229 [24] = assay: Induction of apoptosis in human LN229 cells at 10 uM incubated for 24 to 48 hrs by annexin V-FITC and propidium iodide staining based flow cytometric analysis; type: functional, cell-based

CN(CCNCc1ccccn1)CCNCc1ccccn1
Activity (JeKo-1): Active
Activity (U-87 MG [1]): Active
Activity (Z-138 [2]): Active
Activity (Homo sapiens [3]): Active
Activity (Homo sapiens [4]): Active
Activity (Homo sapiens [5]): Active
Activity (PC-3 [6]): Active
Activity (LN-229 [7]): Active
IC50 (Granta-519): 2.09 µM
IC50 (Z-138 [8]): 4.85 µM
IC50 (LN-229 [9]): 6.84 µM
Activity (LN-229 [10]): 20.2%
Activity (PC-3 [11]): 71.1%
Activity (PC-3 [12]): 7.2%
Activity (PC-3 [13]): Active
Activity (Z-138 [14]): Active
Activity (Homo sapiens [15]): Active
Activity (U-87 MG [16]): Active
Activity (PC-3 [17]): Active
Activity (PC-3 [18]): 12.63%
Activity (PC-3 [19]): 3.5%
Activity (DNA): inactive
Activity (LN-229 [20]): Active
Activity (LN-229 [21]): Active
Activity (PC-3 [22]): inactive
fold change (FC) (PC-3 [23]): 30
Activity (LN-229 [24]): Active

c1ccc(CNCCN(CCNCc2ccccn2)Cc2ccc3ccccc3c2)nc1
Activity (JeKo-1): Active
Activity (U-87 MG [1]): Active
Activity (Z-138 [2]): Active
Activity (Homo sapiens [3]): Active
Activity (Homo sapiens [4]): Active
Activity (Homo sapiens [5]): Active
Activity (PC-3 [6]): Active
Activity (LN-229 [7]): Active
IC50 (Granta-519): 4.34 µM
IC50 (Z-138 [8]): 3.07 µM
IC50 (LN-229 [9]): 6.3 µM
Activity (LN-229 [10]): 14.4%
Activity (PC-3 [11]): 73.7%
Activity (PC-3 [12]): 7.7%
Activity (PC-3 [13]): 50%
Activity (Z-138 [14]): Active
Activity (Homo sapiens [15]): Active
Activity (U-87 MG [16]): Active
Activity (PC-3 [17]): Active
Activity (PC-3 [18]): 11.68%
Activity (PC-3 [19]): 2.32%
Activity (DNA): inactive
Activity (LN-229 [20]): Active
Activity (LN-229 [21]): Active
Activity (PC-3 [22]): inactive
fold change (FC) (PC-3 [23]): 30
Activity (LN-229 [24]): Active
